What was measured:
[1] = test system: Streptococcus sp. 'group B'; assay: Antimicrobial activity against Group B streptococcus serotype VI R1 harboring F395L, V405A, R433H, H438Y, and G648A mutations in PBP 2X and T567I mutation in PBP 2B by broth microdilution method; type: functional
In short: (§1)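 Broth microdilution MICs following CLSI guidelines, using a commercial panel system; GBS clinical isolates and reference strains grown in Todd-Hewitt broth at 37°C. Each strain tested five times to confirm reproducibility, with S. pneumoniae ATCC 49619 as quality-control strain. No β-lactamase activity by acidimetric method in any strain.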

[2] = test system: Streptococcus sp. 'group B'; assay: Antimicrobial activity against Group B streptococcus R8 harboring T77I, S353F and A514V in PBP 2X; V80A and G613R in PBP 2B; and L45P, N163K, N723S and G527V in PBP 1A by broth microdilution method; type: functional; in short: as §1
[3] = test system: Streptococcus sp. 'group B'; assay: Antimicrobial activity against Group B Streptococcus serotype III NEM 316 by broth microdilution method; type: functional
In short: (§2)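 Broth microdilution MICs read on a commercial dried panel system (type 3J), following CLSI guidelines. Isolates were grown in Todd-Hewitt broth at 37°C. Each strain was tested five times for reproducibility, with S. pneumoniae ATCC 49619 as the quality-control strain. β-lactamase activity was checked by the acidimetric method.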

[4] = test system: Streptococcus sp. 'group B'; assay: Antimicrobial activity against Group B streptococcus serotype Ib R3 harboring Q557E, A400V mutations in PBP 2X and T567I, G539E mutations in PBP 2B by broth microdilution method; type: functional; in short: as §1
[5] = test system: Streptococcus sp. 'group B'; assay: Antimicrobial activity against Group B streptococcus serotype V C1 harboring E63K mutation in PBP 2A and L41S mutation in PBP 1B by broth microdilution method; type: functional; in short: as §1
[6] = test system: Streptococcus sp. 'group B'; assay: Antimicrobial activity against Group B streptococcus serotype VI N4 harboring E63K mutation in PBP 2A and L41S mutation in PBP 1B by broth microdilution method; type: functional; in short: as §1
[7] = test system: Streptococcus sp. 'group B'; assay: Antimicrobial activity against Group B Streptococcus serotype V harboring E63K mutation in PBP 2A and L41S mutation in PBP 1B by broth microdilution method
[8] = test system: Streptococcus sp. 'group B'; assay: Antimicrobial activity against Group B streptococcus serotype Ib C2 harboring E63K mutation in PBP 2A and L41S mutation in PBP 1B by broth microdilution method; type: functional; in short: as §1
[9] = test system: Streptococcus sp. 'group B'; assay: Antimicrobial activity against Group B streptococcus serotype Ia R7 harboring T77I, F395V and S353F in PBP 2X; V80A and G613R in PBP 2B; and L45P, N163K, N723S and Y470F in PBP 1A by broth microdilution method; type: functional; in short: as §1
[10] = test system: Streptococcus sp. 'group B'; assay: Antimicrobial activity against Group B streptococcus serotype VI R5 harboring F395L, V405A, R433H, H438Y, and G648A mutations in PBP 2X and T567I mutation in PBP 2B by broth microdilution method; type: functional; in short: as §1
[11] = test system: Streptococcus sp. 'group B'; assay: Antimicrobial activity against Group B streptococcus serotype VI R6 harboring F395L, V405A, R433H, H438Y, A374V and G648A mutations in PBP 2X and T567I mutation in PBP 2B by broth microdilution method; type: functional; in short: as §1
[12] = test system: Streptococcus sp. 'group B'; assay: Antimicrobial activity against Group B streptococcus serotype Ib N2 harboring E63K mutation in PBP 2A and L41S mutation in PBP 1B by broth microdilution method; type: functional; in short: as §1
[13] = test system: Streptococcus sp. 'group B'; assay: Antimicrobial activity against Group B streptococcus serotype III N3 by broth microdilution method; type: functional; in short: as §2
[14] = test system: Streptococcus sp. 'group B'; assay: Antimicrobial activity against Group B streptococcus serotype VI R4 harboring Q557E mutation in PBP 2X and T567I, Y262N mutations in PBP 2B by broth microdilution method; type: functional; in short: as §1
[15] = test system: Streptococcus sp. 'group B'; assay: Antimicrobial activity against Group B streptococcus serotype VI R2 harboring F395L, V405A, R433H, H438Y, and G648A mutations in PBP 2X and T567I mutation in PBP 2B by broth microdilution method; type: functional; in short: as §1
[16] = test system: Streptococcus sp. 'group B'; assay: Antimicrobial activity against Group B Streptococcus serotype Ia N1 harboring E63K mutation in PBP 2A and L41S mutation in PBP 1B by broth microdilution method; type: functional; in short: as §1

Measured: MIC

C=CC1=C(C(=O)O)N2C(=O)[C@@H](NC(=O)/C(=N\OCC(=O)O)c3csc(N)n3)[C@H]2SC1 [CEFIXIME]
1 µg/mL: [12]
> 1 µg/mL: [1] | [2] | [4] | [9] | [10] | [11] | [14] | [15]
0.5 µg/mL: [3] | [5] | [6] | [7] | [8] | [13] | [16]

CC[C@H]1OC(=O)[C@H](C)[C@@H](O[C@H]2C[C@@](C)(OC)[C@@H](O)[C@H](C)O2)[C@H](C)[C@@H](O[C@@H]2O[C@H](C)C[C@H](N(C)C)[C@H]2O)[C@](C)(OC)C[C@@H](C)C(=O)[C@H](C)[C@@H](O)[C@]1(C)O [CLARITHROMYCIN]
1 µg/mL: [2]
2 µg/mL: [9]
> 2 µg/mL: [14]
≤ 0.12 µg/mL: [1] | [3] | [4] | [5] | [6] | [7] | [8] | [10] | [11] | [12] | [13] | [15] | [16]

C[C@@H](O)[C@H]1C(=O)N2C(C(=O)O)=C(S[C@@H]3CN[C@H](C(=O)N(C)C)C3)[C@H](C)[C@H]12 [MEROPENEM]
≤ 0.12 µg/mL: [3] | [5] | [6] | [7] | [8] | [12] | [13] | [16]
0.25 µg/mL: [1] | [2] | [4] | [9] | [10] | [14]
0.5 µg/mL: [11] | [15]

CC[C@H]1OC(=O)[C@H](C)[C@@H](O[C@H]2C[C@@](C)(OC)[C@@H](O)[C@H](C)O2)[C@H](C)[C@@H](O[C@@H]2O[C@H](C)C[C@H](N(C)C)[C@H]2O)[C@](C)(O)C[C@@H](C)C(=O)[C@H](C)[C@@H](O)[C@]1(C)O [ERYTHROMYCIN]
≤ 0.12 µg/mL: [1] | [3] | [4] | [5] | [6] | [7] | [8] | [10] | [11] | [12] | [13] | [15] | [16]
> 2 µg/mL: [2] | [9] | [14]

C[C@H]1COc2c(N3CCN(C)CC3)c(F)cc3c(=O)c(C(=O)O)cn1c23.C[C@H]1COc2c(N3CCN(C)CC3)c(F)cc3c(=O)c(C(=O)O)cn1c23.O [LEVOFLOXACIN]
8 µg/mL: [1] | [15]
4 µg/mL: [10] | [11]
0.5 µg/mL: [3] | [5] | [6] | [7] | [12] | [13]
1 µg/mL: [16]
> 8 µg/mL: [2] | [4] | [8] | [9]
2 µg/mL: [14]

CO/N=C(\C(=O)N[C@@H]1C(=O)N2C(C(=O)O)=C(COC(C)=O)CS[C@H]12)c1csc(N)n1 [CEFOTAXIME]
≤ 0.06 µg/mL: [3] | [5] | [6] | [7]
0.5 µg/mL: [1] | [4] | [10] | [11] | [14] | [15]
1 µg/mL: [2] | [9]
0.12 µg/mL: [8] | [12] | [13] | [16]

CO/N=C(\C(=O)N[C@@H]1C(=O)N2C(C(=O)OCOC(=O)C(C)(C)C)=C(/C=C\c3scnc3C)CS[C@H]12)c1csc(N)n1 [CEFDITOREN PIVOXIL]
0.25 µg/mL: [1] | [4] | [10] | [11] | [14] | [15]
0.5 µg/mL: [2] | [9]
≤ 0.06 µg/mL: [3] | [5] | [6] | [7] | [8] | [12] | [13] | [16]

CN(C)CCn1nnnc1SCC1=C(C(=O)O)N2C(=O)[C@@H](NC(=O)Cc3csc(N)n3)[C@H]2SC1 [CEFOTIAM]
> 4 µg/mL: [2] | [9]
4 µg/mL: [1] | [4] | [11] | [14] | [15]
≤ 0.5 µg/mL: [3] | [5] | [6] | [7] | [8] | [12] | [13] | [16]
2 µg/mL: [10]

CN(C)[C@@H]1C(O)=C(C(N)=O)C(=O)[C@@]2(O)C(O)=C3C(=O)c4c(O)cccc4[C@@](C)(O)[C@H]3C[C@@H]12 [TETRACYCLINE]
≤ 0.5 µg/mL: [3] | [4] | [8] | [12]
> 4 µg/mL: [1] | [2] | [5] | [6] | [7] | [9] | [10] | [11] | [13] | [14] | [15] | [16]

CC1(C)S[C@@H]2[C@H](NC(=O)Cc3ccccc3)C(=O)N2[C@H]1C(=O)O [PENICILLIN G]
0.5 µg/mL: [1] | [4] | [11] | [14] | [15]
0.25 µg/mL: [10]
0.06 µg/mL: [3] | [5] | [6] | [7] | [8] | [12] | [13] | [16]
1 µg/mL: [2] | [9]

CO/N=C(\C(=O)N[C@@H]1C(=O)N2C(C(=O)[O-])=C(C[N+]3(C)CCCC3)CS[C@H]12)c1csc(N)n1 [CEFEPIME]
1 µg/mL: [1] | [2] | [10] | [11] | [14] | [15]
2 µg/mL: [9]
≤ 0.5 µg/mL: [3] | [4] | [5] | [6] | [7] | [8] | [12] | [13] | [16]

CCC[C@@H]1C[C@@H](C(=O)N[C@@H]([C@H]2O[C@H](SC)[C@H](O)[C@@H](O)[C@H]2O)[C@H](C)Cl)N(C)C1 [CLINDAMYCIN]
≤ 0.12 µg/mL: [1] | [2] | [3] | [4] | [5] | [6] | [7] | [8] | [9] | [10] | [11] | [12] | [13] | [15] | [16]
> 1 µg/mL: [14]

CC1(C)S[C@@H]2[C@H](NC(=O)[C@H](N)c3ccccc3)C(=O)N2[C@H]1C(=O)O [AMPICILLIN]
0.12 µg/mL: [3] | [5] | [6] | [7] | [13] | [16]
0.25 µg/mL: [4] | [8] | [12] | [14]
0.5 µg/mL: [1] | [2] | [9] | [10] | [11] | [15]

CO/N=C(\C(=O)N[C@@H]1C(=O)N2C(C(=O)[O-])=C(C[n+]3ccn4ncccc43)CS[C@H]12)c1nsc(N)n1 [CEFOZOPRAN]
1 µg/mL: [2] | [4] | [15]
0.12 µg/mL: [3] | [5] | [6] | [7] | [8] | [12] | [13] | [16]
2 µg/mL: [9]
0.5 µg/mL: [1] | [10] | [11] | [14]

Reference: ChEMBL document CHEMBL1275555, “Genetic heterogeneity in pbp genes among clinically isolated group B Streptococci with reduced penicillin susceptibility” (2008)
